Experiment [1] deals with MCF7. Nature of the experiment: Cell cycle arrest in human MCF7 cells assessed as accumulation at G2/M phase at 2 uM after 24 hrs using propidium iodide staining by flow cytometry. It is filed as functional. In outline:
(§1)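 MCF-7 cells were grown in DMEM with 10% fetal calf serum, penicillin and streptomycin, at 37 °C in 5% CO2. They were treated for 24 h at 2 and 4 µM, with DMSO-treated cells as controls. Cells were trypsinised, fixed in ice-cold 70% ethanol at 4 °C for 30 min, and RNaseA-treated at 37 °C for 30 min. Phases were read by flow cytometry.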
Background: A flow cytometer gives signals particle by particle.

Experiment [2] has as its system MCF7. Nature of the experiment: Cell cycle arrest in human MCF7 cells assessed as accumulation at G0 phase at 4 uM after 24 hrs using propidium iodide staining by flow cytometry. Format: functional. The essentials: as §1
The subject of experiment [3] is MCF7. Nature of the experiment: Cell cycle arrest in human MCF7 cells assessed as accumulation at G1 phase at 4 uM after 24 hrs using propidium iodide staining by flow cytometry. It is filed as functional. The essentials: as §1
Experiment [4] has as its system MCF7. Nature of the experiment: Cell cycle arrest in human MCF7 cells assessed as accumulation at S phase at 4 uM after 24 hrs using propidium iodide staining by flow cytometry. It is filed as functional. The essentials: as §1
Experiment [5] relates to MCF7. Nature of the experiment: Cell cycle arrest in human MCF7 cells assessed as accumulation at G0 phase after 24 hrs using propidium iodide staining by flow cytometry. It is filed as functional, cell-based. In outline: as §1
For experiment [6], the system named is MCF7. Nature of the experiment: Induction of apoptosis in human MCF7 cells assessed as DNA fragmentation at 4 uM after 24 hrs using ethidium bromide staining by agarose gel electrophoresis. Format: functional, cell-based. The essentials: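 1.5×10⁶ MCF-7 cells in 60 mm dishes were treated for 24 h and lysed in 10 mM Tris-HCl pH 7.5, 10 mM EDTA, 0.5% Triton X-100. The supernatant was digested with RNase A and proteinase K for 2 h at 37 °C. DNA was isolated by phenol–chloroform extraction and ethanol precipitation, run on 1% agarose with a 100 bp marker, and stained with ethidium bromide under UV.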

The test system of experiment [7] is MCF7. Nature of the experiment: Induction of p53 expression in human MCF7 cells. Format: functional, cell-based.
The subject of experiment [8] is MCF7. Kind of experiment: Increase of cytosolic cytochrome c level in human MCF7 cells at 2 uM after 24 hrs by Western blot analysis. It is filed as functional, cell-based. The essentials:
(§2)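 MCF-7 cells were grown in DMEM with 10% FCS and penicillin/streptomycin at 37 °C in 5% CO2, then treated for 24 h. Cells were lysed in ice-cold RIPA buffer with protease inhibitors and NaF. Protein was measured by Bradford assay, and 30 µg per lane was run on 12% SDS-PAGE and transferred to PVDF. Antibody steps: primary at 4 °C overnight, HRP secondary 1:2000, chemiluminescent detection.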

The subject of experiment [9] is MCF7. Kind of experiment: Increase of cytosolic cytochrome c level in human MCF7 cells at 4 uM after 24 hrs by Western blot analysis. It is filed as functional, cell-based. The essentials: as §2
(In western blotting, separated proteins are transferred to a membrane and probed.)

Experiment [10] relates to MCF7. Kind of experiment: Induction of apoptosis in human MCF7 cells assessed as increase of caspase 8 activation at 2 uM after 1 hr by […] method. It is filed as functional, cell-based. The essentials:
(§3)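 Colorimetric caspase-8 kit on lysates of treated MCF-7 cells. The IETD-pNA substrate was incubated with cell lysate at 37 °C for 1 h, and absorbance was read at 405 nm. Untreated cells served as the control.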

For experiment [11], the system named is MCF7. Kind of experiment: Induction of apoptosis in human MCF7 cells assessed as increase of caspase 8 activation at 4 uM after 1 hr by […] method. Format: functional, cell-based. The essentials:
as §3

In experiment [12] the test system is MCF7. Nature of the experiment: Induction of apoptosis in human MCF7 cells assessed as increase of caspase 9 activation at 4 uM after 1 hr by fluorimetry based assay. It is filed as functional, cell-based.
In experiment [13] the test system is MCF7. Nature of the experiment: Increase of PARP cleavage in human MCF7 cells at 2 uM after 24 hrs by Western blot analysis. Format: functional, cell-based. The essentials:
as §2

The subject of experiment [14] is MCF7. Nature of the experiment: Increase of PARP cleavage in human MCF7 cells at 4 uM after 24 hrs by Western blot analysis. It is filed as functional, cell-based. In outline: as §2
The test system of experiment [15] is MCF7. Kind of experiment: Cytotoxicity against human MCF7 cells at 2 uM after 24 hrs by MTT assay relative to control. It is filed as functional. The essentials:
(§4)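 MCF-7 cells were seeded at 10,000 cells/well in DMEM with 10% fetal calf serum. They were exposed to 0.5, 1, 2 and 4 µM for 24 h. MTT reduction to formazan was read at 570 nm, with untreated controls taken as 100% viability. DMSO-treated cells served as an additional control.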

The subject of experiment [16] is MCF7. Kind of experiment: Cytotoxicity against human MCF7 cells at 4 uM after 24 hrs by MTT assay relative to control. Format: functional, cell-based. The essentials:
as §4
Background: Tetrazolium dyes change colour on reduction, which living cells bring about.

Experiment [17] relates to Nucleic Acid. Nature of the experiment: Inhibition of Escherichia coli pBR322 DNA cleavage after 16 hrs by RED100-restriction endonuclease digestion assay. It is filed as nucleic-acid assay. In outline:
(§5)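 pBR322 DNA was preincubated with compound at final 2, 4, 8, 16 and 32 µM for 16 h at 37 °C. BamHI (10 U/µl) in BamHI buffer was then added for 2 h at 37 °C. Products were separated on agarose in 0.5× Tris–acetate EDTA at 80 V for 1 h and stained with ethidium bromide. Cut and uncut DNA served as controls.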

In experiment [18] the test system is Nucleic Acid. Kind of experiment: Inhibition of Escherichia coli pBR322 DNA cleavage at 16 uM after 16 hrs by RED100-restriction endonuclease digestion assay. It is filed as nucleic-acid assay. In outline: as §5
Experiment [19] has as its system MCF7. Kind of experiment: Cell cycle arrest in human MCF7 cells assessed as accumulation at G0 phase at 2 uM after 24 hrs using propidium iodide staining by flow cytometry. Format: functional. In outline: as §1
Experiment [20] concerns MCF7. Kind of experiment: Cell cycle arrest in human MCF7 cells assessed as accumulation at G2/M phase at 4 uM after 24 hrs using propidium iodide staining by flow cytometry. It is filed as functional. In outline: as §1
Experiment [21] has as its system MCF7. Kind of experiment: Cell cycle arrest in human MCF7 cells assessed as accumulation at G1 phase at 2 uM after 24 hrs using propidium iodide staining by flow cytometry. It is filed as functional. The essentials:
as §1

Experiment [22] concerns MCF7. Nature of the experiment: Cell cycle arrest in human MCF7 cells assessed as accumulation at S phase at 2 uM after 24 hrs using propidium iodide staining by flow cytometry. Format: functional. In outline:
as §1

Experiment [23] relates to MCF7. Kind of experiment: Decrease of cyclin D1 level in human MCF7 cells at 2 uM after 24 hrs by Western blot analysis. Format: functional, cell-based. In outline: (§6)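 MCF-7 cells were treated at 2 or 4 µM for 24 h, then lysed in ice-cold RIPA buffer with protease inhibitors and NaF. Protein was quantified by Bradford. Thirty µg per lane was run on 12% SDS-PAGE and transferred to PVDF. Membranes were blocked 2 h, given primary antibody overnight at 4 °C, then HRP secondary (1:2000) for 1 h. Bands were detected by chemiluminescence.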

Experiment [24] relates to MCF7. Nature of the experiment: Decrease of cyclin D1 level in human MCF7 cells at 4 uM after 24 hrs by Western blot analysis. Format: functional, cell-based. The essentials: as §6
The subject of experiment [25] is MCF7. Kind of experiment: Induction of apoptosis in human MCF7 cells assessed as increase of caspase 9 activation at 2 uM after 1 hr by fluorimetry based assay. Format: functional, cell-based.
The subject of experiment [26] is MCF7. Kind of experiment: Induction of apoptosis in human MCF7 cells assessed as increase of caspase 9 activation at 2 to 4 uM after 1 hr by fluorimetry based assay in presence of caspase 9 inhibitor LEHD-CHO. It is filed as functional, cell-based.
The test system of experiment [27] is MCF7. Nature of the experiment: Cytotoxicity against human MCF7 cells at 1 uM after 24 hrs by MTT assay relative to control. It is filed as functional. In outline:
as §4

Active and inactive are the calls of the source. The rule behind the calls is not given here.

A word on the inhibition: it is the drop in the measured response relative to a control, in per cent.

With `COc1cc2c(cc1OCCCCOc1ccc(-c3cc4ccccc4c4ccccc34)cc1)N=C[C@@H]1CCCN1C2=O`, the Activity is 4.25% in the experiment with MCF7 [1]; 20.86% in the experiment on MCF7 [2]; 70.3% with MCF7 [3]; 5.5% with MCF7 [4]; “Dose-dependent effect” with MCF7 [5]; “<=50%” in the experiment on MCF7 [15]. The Activity came to 15.08% in the experiment with MCF7 [19], 2.94% in the experiment with MCF7 [20], 66.31% in the experiment with MCF7 [21] and 12.45% with MCF7 [22]. The result with MCF7 [6], in the experiment with MCF7 [7], in the experiment on MCF7 [8], in the experiment with MCF7 [9], in the experiment with MCF7 [10] and in the experiment with MCF7 [11] was Active. The outcome in the experiment with MCF7 [12], in the experiment with MCF7 [13], with MCF7 [14] and with MCF7 [16] was Active. Moreover, the inhibition result in the experiment on Nucleic Acid [17] is “Dose-dependent effect”; with Nucleic Acid [18] it was 100%.

As for `COc1cc2c(cc1OCCCCCOc1ccc(-c3cc4ccccc4c4ccccc34)cc1)N=C[C@@H]1CCCN1C2=O`, the Activity with MCF7 [1] was 2.61%; in the experiment with MCF7 [2], 22.71%; in the experiment with MCF7 [3], 69.07%; in the experiment on MCF7 [4], 4.86%; in the experiment on MCF7 [5], “Dose-dependent effect”; in the experiment on MCF7 [27], “<=50%”. Further, the Activity amounted to 13.08% with MCF7 [19], 2.46% with MCF7 [20], 75.84% with MCF7 [21] and 7.76% with MCF7 [22]. Besides, the outcome with MCF7 [6], with MCF7 [7], with MCF7 [23], in the experiment on MCF7 [24], with MCF7 [8] and in the experiment on MCF7 [9] was Active. In addition, the outcome with MCF7 [10], with MCF7 [11], with MCF7 [25], in the experiment on MCF7 [12], with MCF7 [13] and in the experiment on MCF7 [14] was Active. Also, the outcome with MCF7 [16] was Active. In addition, the outcome in the experiment on MCF7 [26] was inactive. Also, the results for the inhibition entry with Nucleic Acid [17] and in the experiment on Nucleic Acid [18] were “Dose-dependent effect” and 100%, respectively.

On to `COc1cc2c(cc1O)N=C[C@@H]1CCCN1C2=O`, for which the Activity is recorded as 13.1% in the experiment on MCF7 [1]; 8.07% in the experiment on MCF7 [2]; 75.28% in the experiment with MCF7 [3]; 14.16% in the experiment on MCF7 [4]; 3.19% in the experiment on MCF7 [19]; 3.5% in the experiment on MCF7 [20]. The values for the Activity with MCF7 [21] and with MCF7 [22] were 65.98% and 20.26%, respectively. The outcome in the experiment with MCF7 [8], in the experiment with MCF7 [9], in the experiment with MCF7 [11], with MCF7 [13] and in the experiment on MCF7 [14] was Active.

Source of the values: ChEMBL document CHEMBL1165860, “Synthesis and potential cytotoxic activity of new phenanthrylphenol-pyrrolobenzodiazepines” (2010).
